According to ChEMBL document CHEMBL5696442, “Discovery of type II inhibitors of TGFβ-activated kinase 1 (TAK1) and mitogen-activated protein kinase kinase kinase kinase 2 (MAP4K2)” (J Med Chem, 2015):

Tests used:
[1] = target: Tyrosine-protein kinase Fer (Homo sapiens, UniProt P16591); assay: Inhibition of FER Lys1 labeling site harbouring TSVAVKTCKEDLPQELKin human A-375 cells at 0.5 uM by KiNativ Profiling analysis relative to control; assay type: cell-based
[2] = target: Ribosomal protein S6 kinase alpha-2 (Homo sapiens) (UniProt Q15349); assay: Inhibition of RSK3 Protein Kinase Domain in human A-375 cells at 0.05 uM by KiNativ Profiling analysis relative to control; assay type: cell-based
Chain of Ribosomal protein S6 kinase alpha-2 (Homo sapiens) (Q15349 whole entry, the tested form may be a part): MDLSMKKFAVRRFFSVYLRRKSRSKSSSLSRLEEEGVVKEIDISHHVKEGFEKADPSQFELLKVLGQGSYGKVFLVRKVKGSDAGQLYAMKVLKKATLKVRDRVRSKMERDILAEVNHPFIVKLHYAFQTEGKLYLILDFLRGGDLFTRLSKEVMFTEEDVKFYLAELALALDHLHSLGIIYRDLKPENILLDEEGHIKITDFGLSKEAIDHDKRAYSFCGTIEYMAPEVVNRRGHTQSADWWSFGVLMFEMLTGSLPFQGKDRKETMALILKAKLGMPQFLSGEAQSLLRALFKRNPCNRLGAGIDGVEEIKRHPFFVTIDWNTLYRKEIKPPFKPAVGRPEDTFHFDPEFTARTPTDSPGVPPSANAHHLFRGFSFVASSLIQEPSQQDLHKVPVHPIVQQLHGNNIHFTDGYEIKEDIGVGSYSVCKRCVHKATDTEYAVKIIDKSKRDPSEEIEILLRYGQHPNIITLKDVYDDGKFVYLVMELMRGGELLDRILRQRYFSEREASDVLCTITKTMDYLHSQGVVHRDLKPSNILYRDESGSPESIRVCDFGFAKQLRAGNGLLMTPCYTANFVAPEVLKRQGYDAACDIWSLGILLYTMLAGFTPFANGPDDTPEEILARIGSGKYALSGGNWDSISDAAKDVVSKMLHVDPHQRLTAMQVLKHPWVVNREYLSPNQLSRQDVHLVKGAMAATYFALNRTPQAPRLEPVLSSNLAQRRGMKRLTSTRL

[3] = target: Wee1-like protein kinase (Homo sapiens) (UniProt P30291); assay: Inhibition of Wee1 Lys2 labeling site in human A-375 cells at 0.5 uM by KiNativ Profiling analysis relative to control; assay type: cell-based
Chain of Wee1-like protein kinase (Homo sapiens) (P30291 whole entry, looked up): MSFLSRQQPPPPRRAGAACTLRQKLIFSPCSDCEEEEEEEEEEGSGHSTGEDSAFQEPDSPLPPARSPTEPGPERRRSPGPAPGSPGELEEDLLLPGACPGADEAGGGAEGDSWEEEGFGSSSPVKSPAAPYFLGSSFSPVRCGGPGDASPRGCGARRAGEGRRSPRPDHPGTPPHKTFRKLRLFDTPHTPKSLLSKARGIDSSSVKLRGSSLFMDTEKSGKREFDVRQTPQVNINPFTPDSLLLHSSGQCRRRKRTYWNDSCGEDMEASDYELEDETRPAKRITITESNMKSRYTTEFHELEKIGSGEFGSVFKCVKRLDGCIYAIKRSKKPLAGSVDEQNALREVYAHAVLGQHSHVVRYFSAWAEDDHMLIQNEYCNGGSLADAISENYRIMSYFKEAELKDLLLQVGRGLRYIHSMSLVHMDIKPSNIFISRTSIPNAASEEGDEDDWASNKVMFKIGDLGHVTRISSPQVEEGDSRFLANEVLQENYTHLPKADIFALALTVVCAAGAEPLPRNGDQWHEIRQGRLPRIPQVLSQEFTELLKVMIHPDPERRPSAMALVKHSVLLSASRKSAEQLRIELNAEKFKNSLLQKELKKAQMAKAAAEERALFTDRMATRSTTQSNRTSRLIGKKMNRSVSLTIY

[4] = target: T1, Ephrin type-B receptor 4 (Homo sapiens) (UniProt P54760); assay: Inhibition of EphB4 ACT labeling site in human A-375 cells at 5 uM by KiNativ Profiling analysis relative to control; assay type: cell-based
T1 sequence (whole entry): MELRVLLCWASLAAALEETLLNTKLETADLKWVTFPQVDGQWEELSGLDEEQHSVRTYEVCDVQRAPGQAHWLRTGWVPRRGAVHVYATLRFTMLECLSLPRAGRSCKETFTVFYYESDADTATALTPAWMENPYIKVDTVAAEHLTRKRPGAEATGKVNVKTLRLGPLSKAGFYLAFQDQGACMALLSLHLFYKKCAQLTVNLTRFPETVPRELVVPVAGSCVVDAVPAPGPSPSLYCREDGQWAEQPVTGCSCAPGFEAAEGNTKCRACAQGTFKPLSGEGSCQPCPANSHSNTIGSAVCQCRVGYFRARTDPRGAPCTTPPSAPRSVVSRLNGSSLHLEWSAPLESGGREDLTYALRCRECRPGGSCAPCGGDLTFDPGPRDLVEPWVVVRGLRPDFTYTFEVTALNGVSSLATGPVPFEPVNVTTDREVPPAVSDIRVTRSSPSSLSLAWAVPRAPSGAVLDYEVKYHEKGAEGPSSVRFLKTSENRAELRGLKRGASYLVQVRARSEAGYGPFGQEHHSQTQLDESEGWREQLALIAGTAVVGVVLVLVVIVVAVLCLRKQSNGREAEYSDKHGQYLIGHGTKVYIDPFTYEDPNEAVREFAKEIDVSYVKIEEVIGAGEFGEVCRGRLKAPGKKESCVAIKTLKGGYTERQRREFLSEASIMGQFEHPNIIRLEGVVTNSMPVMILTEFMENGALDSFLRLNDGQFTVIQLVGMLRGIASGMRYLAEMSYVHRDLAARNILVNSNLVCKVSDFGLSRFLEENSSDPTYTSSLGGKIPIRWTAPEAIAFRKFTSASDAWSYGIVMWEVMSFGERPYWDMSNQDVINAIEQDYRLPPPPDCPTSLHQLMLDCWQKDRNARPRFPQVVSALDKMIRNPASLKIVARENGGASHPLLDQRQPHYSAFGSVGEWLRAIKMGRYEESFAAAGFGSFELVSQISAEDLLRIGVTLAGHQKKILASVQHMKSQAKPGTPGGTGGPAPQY
Method in brief: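 Live A375 melanoma cells were treated with compound at 0.5 or 5 μM, then lysed. Lysates were labeled with a lysine-reactive ATP or ADP-biotin probe. The read-out was protection of each kinase probe-labeling site from labeling, relative to control.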

[5] = target: T2, Phosphatidylinositol 5-phosphate 4-kinase type-2 gamma (Homo sapiens) (UniProt Q8TBX8); assay: Inhibition of PIP4K2C ATP labeling site harbouring VKELPTLKDMDFLNK in human A-375 cells at 0.5 uM by KiNativ Profiling analysis relative to control; assay type: cell-based
T2 sequence (whole entry): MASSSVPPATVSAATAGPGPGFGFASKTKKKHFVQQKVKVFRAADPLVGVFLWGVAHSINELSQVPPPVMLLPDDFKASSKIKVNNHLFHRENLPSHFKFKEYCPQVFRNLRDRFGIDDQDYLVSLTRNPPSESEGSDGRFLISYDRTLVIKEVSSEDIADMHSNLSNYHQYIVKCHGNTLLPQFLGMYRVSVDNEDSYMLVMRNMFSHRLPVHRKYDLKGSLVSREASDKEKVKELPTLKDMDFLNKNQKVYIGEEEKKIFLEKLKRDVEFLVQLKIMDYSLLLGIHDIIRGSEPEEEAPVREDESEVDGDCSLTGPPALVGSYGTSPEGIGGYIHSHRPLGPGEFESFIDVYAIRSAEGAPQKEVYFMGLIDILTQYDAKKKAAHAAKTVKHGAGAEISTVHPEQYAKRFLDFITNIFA
Method in brief: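 Live A375 melanoma cells were treated with compound at 5 or 0.5 μM, then lysed. Lysates were labeled with a lysine-reactive ATP or ADP-biotin probe. Read-out was the compound's protection of kinase labeling sites from probe labeling (KiNativ).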

[6] = target: Serine/threonine-protein kinase MARK2 (Homo sapiens) (UniProt Q7KZI7); assay: Inhibition of MARK2 Lys1 labeling site in human A-375 cells at 0.05 uM by KiNativ Profiling analysis relative to control; assay type: cell-based
Chain of Serine/threonine-protein kinase MARK2 (Homo sapiens) (Q7KZI7 whole entry): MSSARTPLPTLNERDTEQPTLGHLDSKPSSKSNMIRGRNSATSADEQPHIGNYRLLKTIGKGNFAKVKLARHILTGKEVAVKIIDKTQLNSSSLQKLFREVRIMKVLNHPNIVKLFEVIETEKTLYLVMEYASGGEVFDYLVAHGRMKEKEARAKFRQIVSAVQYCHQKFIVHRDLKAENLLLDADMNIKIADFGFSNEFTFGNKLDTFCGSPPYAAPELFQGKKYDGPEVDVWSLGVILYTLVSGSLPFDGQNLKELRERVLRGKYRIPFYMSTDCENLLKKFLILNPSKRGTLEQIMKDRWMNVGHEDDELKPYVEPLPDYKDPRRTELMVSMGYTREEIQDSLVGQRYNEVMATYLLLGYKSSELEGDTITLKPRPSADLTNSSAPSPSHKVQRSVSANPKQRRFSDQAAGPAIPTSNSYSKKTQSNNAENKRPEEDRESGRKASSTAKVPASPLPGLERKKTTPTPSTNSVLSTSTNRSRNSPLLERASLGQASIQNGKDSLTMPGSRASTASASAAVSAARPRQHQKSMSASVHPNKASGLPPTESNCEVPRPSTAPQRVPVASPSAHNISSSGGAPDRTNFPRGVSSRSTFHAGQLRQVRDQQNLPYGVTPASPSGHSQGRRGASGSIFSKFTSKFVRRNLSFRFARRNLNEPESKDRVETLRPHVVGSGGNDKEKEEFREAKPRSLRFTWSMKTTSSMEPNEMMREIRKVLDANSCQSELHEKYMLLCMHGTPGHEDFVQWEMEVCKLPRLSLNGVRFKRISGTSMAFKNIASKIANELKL

[7] = target: Mitogen-activated protein kinase 8 (Homo sapiens, UniProt P45983); assay: Inhibition of JNK1 Lys2 labeling site in human A-375 cells at 0.05 uM by KiNativ Profiling analysis relative to control; assay type: cell-based
Chain of Mitogen-activated protein kinase 8 (P45983 whole entry, the tested form may be a part): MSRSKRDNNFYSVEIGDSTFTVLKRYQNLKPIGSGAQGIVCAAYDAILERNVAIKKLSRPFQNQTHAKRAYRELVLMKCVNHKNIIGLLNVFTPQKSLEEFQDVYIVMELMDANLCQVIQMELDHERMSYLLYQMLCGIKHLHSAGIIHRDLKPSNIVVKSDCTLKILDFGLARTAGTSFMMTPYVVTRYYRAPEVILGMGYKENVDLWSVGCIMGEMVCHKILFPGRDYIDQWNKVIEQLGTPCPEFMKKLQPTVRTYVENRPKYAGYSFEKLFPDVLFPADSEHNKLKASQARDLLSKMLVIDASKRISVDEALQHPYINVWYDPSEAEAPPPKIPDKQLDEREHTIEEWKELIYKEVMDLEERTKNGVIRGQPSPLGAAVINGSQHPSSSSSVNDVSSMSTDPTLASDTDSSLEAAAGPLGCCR

[8] = target: Casein kinase II subunit alpha (Homo sapiens) (UniProt P68400); assay: Inhibition of CK2a1 Protein Kinase Domain in human A-375 cells at 5 uM by KiNativ Profiling analysis relative to control; assay type: cell-based
Chain of Casein kinase II subunit alpha (Homo sapiens) (P68400 whole entry, looked up, the tested form may be a part): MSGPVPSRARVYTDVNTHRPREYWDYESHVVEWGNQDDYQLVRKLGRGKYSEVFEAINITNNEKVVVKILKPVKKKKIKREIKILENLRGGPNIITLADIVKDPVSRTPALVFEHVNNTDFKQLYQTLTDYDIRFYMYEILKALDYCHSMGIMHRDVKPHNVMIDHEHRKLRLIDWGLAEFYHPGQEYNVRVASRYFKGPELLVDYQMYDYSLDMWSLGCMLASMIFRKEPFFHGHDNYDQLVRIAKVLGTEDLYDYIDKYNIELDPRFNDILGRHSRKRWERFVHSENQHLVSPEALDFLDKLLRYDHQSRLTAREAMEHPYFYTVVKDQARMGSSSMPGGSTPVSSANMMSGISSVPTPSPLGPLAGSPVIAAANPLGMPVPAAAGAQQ
Method in brief: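 Intact A375 melanoma cells were treated with compound at 5 or 0.5 μM, then lysed. Lysate kinases were labeled with a lysine-reactive ATP or ADP-biotin probe (KiNativ). Inhibition is read as protection of each kinase labeling site from probe labeling.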

[9] = target: Dual specificity mitogen-activated protein kinase kinase 1 (Homo sapiens) (UniProt Q02750); assay: Inhibition of MAP2K1 Lys2 labeling site harbouring IMHRDVKPSNILVNSR in human A-375 cells at 0.5 uM by KiNativ Profiling analysis relative to control; assay type: cell-based
Chain of Dual specificity mitogen-activated protein kinase kinase 1 (Homo sapiens) (Q02750 whole entry): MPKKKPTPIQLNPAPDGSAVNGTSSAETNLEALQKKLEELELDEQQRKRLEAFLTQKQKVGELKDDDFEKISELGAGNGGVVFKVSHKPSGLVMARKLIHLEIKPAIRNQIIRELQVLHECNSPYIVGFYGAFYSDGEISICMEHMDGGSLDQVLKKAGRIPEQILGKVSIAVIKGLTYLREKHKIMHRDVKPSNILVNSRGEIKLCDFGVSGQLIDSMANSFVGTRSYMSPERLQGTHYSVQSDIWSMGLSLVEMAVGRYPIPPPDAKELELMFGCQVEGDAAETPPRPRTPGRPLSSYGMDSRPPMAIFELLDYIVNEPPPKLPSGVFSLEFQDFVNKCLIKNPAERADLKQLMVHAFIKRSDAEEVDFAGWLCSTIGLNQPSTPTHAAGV

[10] = target: Cyclin-dependent kinase 6 (Homo sapiens) (UniProt Q00534); assay: Inhibition of CDK6 Lys2 labeling site in human A-375 cells at 0.5 uM by KiNativ Profiling analysis relative to control; assay type: cell-based
Chain of Cyclin-dependent kinase 6 (Homo sapiens) (Q00534 whole entry): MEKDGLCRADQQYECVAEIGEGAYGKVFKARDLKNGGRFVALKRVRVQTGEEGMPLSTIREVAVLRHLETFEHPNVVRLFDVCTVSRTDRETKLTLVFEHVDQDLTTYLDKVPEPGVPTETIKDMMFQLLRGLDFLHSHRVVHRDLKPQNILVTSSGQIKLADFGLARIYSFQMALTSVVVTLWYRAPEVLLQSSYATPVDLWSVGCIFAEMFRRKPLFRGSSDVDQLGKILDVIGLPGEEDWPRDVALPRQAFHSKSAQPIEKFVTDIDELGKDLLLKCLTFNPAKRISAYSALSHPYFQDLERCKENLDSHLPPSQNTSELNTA
Method in brief: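 Live A375 melanoma cells were treated with compound at 5 or 0.5 μM. The cells were then lysed, and the lysates were labeled with a lysine-reactive ATP or ADP-biotin acyl probe (KiNativ). Inhibition is the compound's protection of each kinase labeling-site peptide from probe labeling, relative to untreated control.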

[11] = target: T1, Ephrin type-B receptor 4 (Homo sapiens); assay: Inhibition of EphB4 ACT labeling site in human Huh-7 cell lysate at 1 uM by KiNativ Profiling analysis relative to control; assay type: subcellular

Chain of Tyrosine-protein kinase Fer (P16591 whole entry, looked up, the tested form may be a part): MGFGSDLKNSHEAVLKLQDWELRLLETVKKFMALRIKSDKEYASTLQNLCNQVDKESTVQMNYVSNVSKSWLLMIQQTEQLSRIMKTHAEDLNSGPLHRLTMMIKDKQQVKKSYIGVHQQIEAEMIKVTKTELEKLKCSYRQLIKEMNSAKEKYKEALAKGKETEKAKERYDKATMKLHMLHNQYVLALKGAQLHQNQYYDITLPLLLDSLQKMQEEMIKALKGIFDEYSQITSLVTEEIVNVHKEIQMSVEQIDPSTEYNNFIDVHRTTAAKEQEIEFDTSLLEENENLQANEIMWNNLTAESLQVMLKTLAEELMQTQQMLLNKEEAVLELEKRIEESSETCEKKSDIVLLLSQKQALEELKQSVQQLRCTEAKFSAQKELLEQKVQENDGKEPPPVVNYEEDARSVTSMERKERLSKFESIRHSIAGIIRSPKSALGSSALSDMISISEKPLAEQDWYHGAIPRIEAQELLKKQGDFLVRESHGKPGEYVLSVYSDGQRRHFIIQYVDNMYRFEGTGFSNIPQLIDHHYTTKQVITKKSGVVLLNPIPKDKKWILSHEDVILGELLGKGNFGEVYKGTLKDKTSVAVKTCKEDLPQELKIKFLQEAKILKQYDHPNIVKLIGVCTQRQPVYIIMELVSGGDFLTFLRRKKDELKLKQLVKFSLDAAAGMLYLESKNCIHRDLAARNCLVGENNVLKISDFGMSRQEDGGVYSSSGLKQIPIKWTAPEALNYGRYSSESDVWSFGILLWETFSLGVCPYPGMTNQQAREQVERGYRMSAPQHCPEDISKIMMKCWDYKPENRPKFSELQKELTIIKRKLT

Structure (SMILES)	inhibition [1] [%]	inhibition [2] [%]	inhibition [3] [%]	inhibition [4] [%]	inhibition [5] [%]	inhibition [6] [%]	inhibition [7] [%]	inhibition [8] [%]	inhibition [9] [%]	inhibition [10] [%]	inhibition [11] [%]
CCN1CCN(Cc2ccc(NC(=O)c3ccc(C)c(Oc4ccnc5[nH]ccc45)c3)cc2C(F)(F)F)CC1	88.5	-4.7	13.6	-4.2	3.2	1.2	50.3	15.4	28.4	3.9	
CNc1cc(Oc2cc(C(=O)Nc3cc(-n4cnc(C)c4)cc(C(F)(F)F)c3)ccc2C)ncn1											1.2
CNc1cc(Oc2cc(C(=O)Nc3cc(N4CCN(C)CC4)cc(C(F)(F)F)c3)ccc2C)ncn1											0.2
CCN1CCN(Cc2ccc(NC(=O)c3ccc(C)c(/C=C/c4cnc5[nH]ccc5c4OC)c3)cc2C(F)(F)F)CC1	23.3	1.4	8	> 90	-5.8	3	23.9	1	19.2	11.4	
